# Source: ChEMBL document CHEMBL5674868, “Cancer Cells Hijack PRC2 to Modify Multiple Cytokine Pathways” (PLoS One, 2015)
# The source made the active and inactive calls. No cut-off for these calls is given here.
# Legend:
# Format in all cases: cell-based
# [1] = molecular target: Histone-lysine N-methyltransferase EZH2 (Homo sapiens) (UniProt Q15910); experiment: Inhibition of EZH2 in human MCF7 cells assessed as effect on PITX2 mRNA level after 6 hrs by RT-PCR analysis
# Outline: (§1)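 Cells pretreated for two 4-day cycles with 2 µM GSK343 or UNC1999, then left unstimulated or given human IFNγ for 6 h. RNA reverse-transcribed and measured by quantitative PCR, normalized to β-actin. Three biological replicates per treatment group.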
# [2] = molecular target: Histone-lysine N-methyltransferase EZH2 (Homo sapiens) (UniProt Q15910); experiment: Inhibition of EZH2 in human A549 cells assessed as effect on PITX2 mRNA level after 6 hrs by RT-PCR analysis
# Outline: (§2)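 Cells were treated for two four-day cycles with 2 μM GSK343 or UNC1999, then left untreated or stimulated with human IFNγ for 6 h. mRNA was measured by reverse transcription quantitative PCR and normalized to β-actin. Three biological replicates were run per treatment group.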
# [3] = molecular target: Histone-lysine N-methyltransferase EZH2 (Homo sapiens) (UniProt Q15910); experiment: Inhibition of EZH2 in human A549 cells assessed as increase in TNF-alpha-induced IL-8 level for 24 hrs by multiplexing laser bead assay
# Outline: (§3)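 A549 cells were pretreated with vehicle or UNC1999 over two four-day cycles at 2 μM. They were seeded at 3×10^4/well, rested for 4 h, then exposed for 24 h to no stimulus, 5 μg/ml E. coli LPS or 10 U/ml TNFα. Secreted cytokines in the supernatants were quantified by a 41-plex laser bead assay.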
# [4] = molecular target: Histone-lysine N-methyltransferase EZH2 (Homo sapiens) (UniProt Q15910); experiment: Inhibition of EZH2 in human A549 cells assessed as increase in LPS-induced PDGFA level for 24 hrs by multiplexing laser bead assay; outline: as §3
# [5] = molecular target: Histone-lysine N-methyltransferase EZH2 (Homo sapiens) (UniProt Q15910); experiment: Inhibition of EZH2 in human ASPC1 cells assessed as effect on PITX2 mRNA level after 6 hrs by RT-PCR analysis in presence of IFN-gamma; outline: as §2
# [6] = molecular target: Histone-lysine N-methyltransferase EZH2 (Homo sapiens) (UniProt Q15910); experiment: Inhibition of EZH2 in human MCF7 cells assessed as effect on IRF1 mRNA level after 6 hrs by RT-PCR analysis in presence of IFN-gamma; outline: as §1
# [7] = molecular target: Histone-lysine N-methyltransferase EZH2 (Homo sapiens) (UniProt Q15910); experiment: Inhibition of EZH2 in human A549 cells assessed as increase in TNF-alpha-induced VEGFA level for 24 hrs by multiplexing laser bead assay; outline: as §3
# [8] = molecular target: Histone-lysine N-methyltransferase EZH2 (Homo sapiens) (UniProt Q15910); experiment: Inhibition of EZH2 in human MCF7 cells assessed as decrease in H3K27me3 levels at 2 uM after 6 hrs by Western blot analysis
# [9] = molecular target: Histone-lysine N-methyltransferase EZH2 (Homo sapiens) (UniProt Q15910); experiment: Inhibition of EZH2 in human A549 cells assessed as effect on IRF1 mRNA level after 6 hrs by RT-PCR analysis; outline: as §2
# [10] = molecular target: Histone-lysine N-methyltransferase EZH2 (Homo sapiens) (UniProt Q15910); experiment: Inhibition of EZH2 in human A549 cells assessed as effect on PITX2 mRNA level after 6 hrs by RT-PCR analysis in presence of IFN-gamma; outline: as §2
# [11] = molecular target: Histone-lysine N-methyltransferase EZH2 (Homo sapiens) (UniProt Q15910); experiment: Inhibition of EZH2 in human A549 cells assessed as increase in TNF-alpha-induced TGFA level for 24 hrs by multiplexing laser bead assay; outline: as §3
# [12] = molecular target: Histone-lysine N-methyltransferase EZH2 (Homo sapiens) (UniProt Q15910); experiment: Inhibition of EZH2 in human A549 cells assessed as increase in TNF-alpha-induced CXCL-1 level for 24 hrs by multiplexing laser bead assay; outline: as §3
# [13] = molecular target: Histone-lysine N-methyltransferase EZH2 (Homo sapiens) (UniProt Q15910); experiment: Inhibition of EZH2 in human A549 cells assessed as increase in TNF-alpha-induced PDGFA level for 24 hrs by multiplexing laser bead assay; outline: as §3
# [14] = molecular target: Histone-lysine N-methyltransferase EZH2 (Homo sapiens) (UniProt Q15910); experiment: Inhibition of EZH2 in human A549 cells assessed as increase in LPS-induced VEGF-A level for 24 hrs by multiplexing laser bead assay; outline: as §3
# [15] = molecular target: Histone-lysine N-methyltransferase EZH2 (Homo sapiens) (UniProt Q15910); experiment: Inhibition of EZH2 in human HeLa cells assessed as effect on IRF1 mRNA level after 6 hrs by RT-PCR analysis; outline: as §2
# [16] = molecular target: Histone-lysine N-methyltransferase EZH2 (Homo sapiens) (UniProt Q15910); experiment: Inhibition of EZH2 in human HeLa cells assessed as decrease in H3K27me3 levels at 2 uM after 6 hrs by Western blot analysis
# [17] = molecular target: Histone-lysine N-methyltransferase EZH2 (Homo sapiens) (UniProt Q15910); experiment: Inhibition of EZH2 in human MCF7 cells assessed as effect on PITX2 mRNA level after 6 hrs by RT-PCR analysis in presence of IFN-gamma; outline: as §1
# [18] = molecular target: Histone-lysine N-methyltransferase EZH2 (Homo sapiens) (UniProt Q15910); experiment: Inhibition of EZH2 in human A549 cells assessed as increase in TNF-alpha-induced IL-6 level for 24 hrs by multiplexing laser bead assay; outline: as §3
# [19] = molecular target: Histone-lysine N-methyltransferase EZH2 (Homo sapiens) (UniProt Q15910); experiment: Inhibition of EZH2 in human A549 cells assessed as increase in IFN-gamma-induced CXCL10 level for 24 hrs by ELISA
# Outline: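 A549 cells were pretreated for two four-day cycles with 2 μM UNC1999 or with DMSO. They were seeded at 3×10^4/well, allowed to settle for 4 h, then given the indicated concentrations of IFNγ, IL1β, LPS or TNFα for 24 h. Secreted IL6, IL8 or CXCL10 in the supernatant was measured by ELISA in duplicate. n = 3; ANOVA followed by Fisher test.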
# [20] = molecular target: Histone-lysine N-methyltransferase EZH2 (Homo sapiens) (UniProt Q15910); experiment: Inhibition of EZH2 in human ASPC1 cells assessed as effect on IRF1 mRNA level after 6 hrs by RT-PCR analysis; outline: as §2
# [21] = molecular target: Histone-lysine N-methyltransferase EZH2 (Homo sapiens) (UniProt Q15910); experiment: Inhibition of EZH2 in human A549 cells assessed as increase in LPS-induced TGF-A level for 24 hrs by multiplexing laser bead assay; outline: as §3
# [22] = molecular target: Histone-lysine N-methyltransferase EZH2 (Homo sapiens) (UniProt Q15910); experiment: Inhibition of EZH2 in human HeLa cells assessed as effect on IRF1 mRNA level after 6 hrs by RT-PCR analysis in presence of IFN-gamma; outline: as §2
# [23] = molecular target: Histone-lysine N-methyltransferase EZH2 (Homo sapiens) (UniProt Q15910); experiment: Inhibition of EZH2 in human ASPC1 cells assessed as effect on HPRT mRNA level after 6 hrs by RT-PCR analysis in presence of IFN-gamma; outline: as §2
# [24] = molecular target: Histone-lysine N-methyltransferase EZH2 (Homo sapiens) (UniProt Q15910); experiment: Inhibition of EZH2 in human A549 cells assessed as increase in LPS-induced CCL-5 level for 24 hrs by multiplexing laser bead assay; outline: as §3
# [25] = molecular target: Histone-lysine N-methyltransferase EZH2 (Homo sapiens) (UniProt Q15910); experiment: Inhibition of EZH2 in human A549 cells assessed as increase in LPS-induced IL-6 level for 24 hrs by multiplexing laser bead assay; outline: as §3
# [26] = molecular target: Histone-lysine N-methyltransferase EZH2 (Homo sapiens) (UniProt Q15910); experiment: Inhibition of EZH2 in human A549 cells assessed as increase in LPS-induced IL-8 level for 24 hrs by multiplexing laser bead assay; outline: as §3
# [27] = molecular target: Histone-lysine N-methyltransferase EZH2 (Homo sapiens) (UniProt Q15910); experiment: Inhibition of EZH2 in human A549 cells assessed as effect on HPRT mRNA level after 6 hrs by RT-PCR analysis in presence of IFN-gamma; outline: as §2
# Chain of Histone-lysine N-methyltransferase EZH2 (Homo sapiens) (Q15910 whole entry, looked up): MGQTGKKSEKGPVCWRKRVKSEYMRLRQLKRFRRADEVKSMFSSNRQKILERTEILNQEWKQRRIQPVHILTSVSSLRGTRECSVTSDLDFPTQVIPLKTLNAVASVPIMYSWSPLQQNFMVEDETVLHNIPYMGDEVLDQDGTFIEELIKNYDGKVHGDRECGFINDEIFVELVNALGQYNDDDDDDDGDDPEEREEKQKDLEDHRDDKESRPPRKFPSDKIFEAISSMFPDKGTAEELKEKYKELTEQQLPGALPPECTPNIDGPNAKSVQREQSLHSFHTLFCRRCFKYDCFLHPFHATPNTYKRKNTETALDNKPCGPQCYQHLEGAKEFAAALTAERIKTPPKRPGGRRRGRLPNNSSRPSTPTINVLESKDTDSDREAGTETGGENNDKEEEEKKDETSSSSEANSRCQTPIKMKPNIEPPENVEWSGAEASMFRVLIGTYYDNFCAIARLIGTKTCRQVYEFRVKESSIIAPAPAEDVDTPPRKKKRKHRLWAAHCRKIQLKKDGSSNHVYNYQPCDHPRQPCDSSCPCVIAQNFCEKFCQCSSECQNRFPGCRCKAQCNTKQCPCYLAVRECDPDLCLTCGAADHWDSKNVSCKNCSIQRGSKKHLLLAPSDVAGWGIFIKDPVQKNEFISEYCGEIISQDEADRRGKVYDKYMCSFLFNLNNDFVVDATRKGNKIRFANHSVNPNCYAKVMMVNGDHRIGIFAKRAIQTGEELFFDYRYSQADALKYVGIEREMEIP
smiles,measurement,setting,value
CCCc1cc(C)[nH]c(=O)c1CNC(=O)c1cc(-c2ccc(N3CCN(C(C)C)CC3)nc2)cc2c1cnn2C(C)C,inhibition,[1],inactive
same,inhibition,[2],inactive
same,inhibition,[3],Active
same,inhibition,[4],Active
same,inhibition,[5],inactive
same,inhibition,[6],inactive
same,inhibition,[7],Active
same,inhibition,[8],Active
same,inhibition,[9],inactive
same,inhibition,[10],inactive
same,inhibition,[11],Active
same,inhibition,[12],Active
same,inhibition,[13],Active
same,inhibition,[14],Active
same,inhibition,[15],inactive
same,inhibition,[16],Active
same,inhibition,[17],inactive
same,inhibition,[18],Active
same,inhibition,[19],Active
same,inhibition,[20],inactive
same,inhibition,[21],Active
same,inhibition,[22],inactive
same,inhibition,[23],inactive
same,inhibition,[24],Active
same,inhibition,[25],Active
same,inhibition,[26],Active
same,inhibition,[27],inactive
